Source: ChEMBL document CHEMBL1123899, “Nucleic acid related compounds. 51. Synthesis and biological properties of sugar-modified analogues of the nucleoside antibiotics tubercidin, toyocamycin, sangivamycin, and formycin” (1987)
≈ marks a conversion by molar mass, not a printed value.

How the values were obtained:
[1] = system: Poliovirus 1; assay: Minimum inhibitory concentration required to reduce Polio virus type 1 induced cytopathogenicity by 50%; assay type: functional; conditions: Enterovirus C
[2] = system: Human respirovirus 3; assay: Minimum inhibitory concentration required to reduce parainfluenza type 3 induced cytopathogenicity by 50%; assay type: functional
[3] = system: Human alphaherpesvirus 2; assay: Minimum inhibitory concentration required to reduce Herpes simplex virus type 2 (HSV-2 strain G) induced cytopathogenicity by 50%; assay type: functional
[4] = system: Mammalian orthoreovirus 1; assay: Minimum inhibitory concentration required to reduce reo virus type 1 induced cytopathogenicity by 50%; assay type: functional
[5] = system: Sindbis virus; assay: Minimum inhibitory concentration required to reduce sindbis virus induced cytopathogenicity by 50%; assay type: functional
[6] = organism: Oryctolagus cuniculus; assay: Minimum cytotoxic concentration required to cause a microscopically detectable alteration of normal cell morphology in primary rabbit kidney cells; assay type: functional
Outline: (§1)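 Cytotoxicity read microscopically as the minimum concentration producing a detectable alteration of normal cell morphology, in PRK, HeLa or Vero cell cultures. Average of two to three separate experiments.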

[7] = system: HeLa; assay: Minimum cytotoxic concentration required to cause a microscopically detectable alteration of normal cell morphology in Hela cells; assay type: functional, Homo sapiens; outline: as §1
[8] = system: Vesicular stomatitis virus; assay: Minimum inhibitory concentration required to reduce Vesicular stomatitis virus (VSV) induced cytopathogenicity by 50%; assay type: functional
[9] = system: Vesicular stomatitis virus; assay: Minimum inhibitory concentration required to reduce vesicular stomatitis virus (VSV) induced cytopathogenicity by 50%; assay type: functional
[10] = system: L1210; assay: Inhibition of murine leukemia L1210 cell growth; assay type: functional; conditions: Mus musculus
Outline: (§2)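 Murine L1210 leukemia cells; MIC50 is the concentration reducing cell growth, or incorporation of [methyl-3H]dThd into TCA-insoluble material (DNA synthesis), by 50%. Average of at least three separate experiments.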

[11] = system: Measles morbillivirus; assay: Minimum inhibitory concentration required to reduce measles virus induced cytopathogenicity by 50%; assay type: functional
[12] = system: Vero; assay: Minimum cytotoxic concentration required to cause a microscopically detectable alteration of normal cell morphology in Vero cells; assay type: functional, Chlorocebus sabaeus; outline: as §1
[13] = system: Human alphaherpesvirus 1; assay: Minimum inhibitory concentration required to reduce Herpes simplex virus type 1 (HSV-1, strain KOS) induced cytopathogenicity by 50%; assay type: functional
[14] = system: L1210; assay: Minimum inhibitory concentration required to reduce incorporation of [methyl-3H]dThd into TCA-insoluble material from murine leukemia L1210 cells; assay type: functional; conditions: Mus musculus; outline: as §2
[15] = system: L1210; assay: Minimum inhibitory concentration required to reduce incorporation of [4,5-3H]leucine into TCA-insoluble material from murine leukemia L1210 cells; assay type: functional; conditions: Mus musculus
Outline: (§3)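 Murine L1210 leukemia cells were exposed to compound and incorporation of [4,5-3H]leucine (protein) or [5-3H]Urd (RNA) into TCA-insoluble material was measured. MIC50 is the concentration reducing incorporation by 50%. Values are averages of at least three separate experiments.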

[16] = system: L1210; assay: Minimum inhibitory concentration required to reduce incorporation of [5-3H]-Urd into TCA-insoluble material from murine leukemia L1210 cells; assay type: functional; conditions: Mus musculus; outline: as §3
[17] = system: Coxsackievirus B4; assay: Minimum inhibitory concentration required to reduce Coxsackie virus type B-4-induced cytopathogenicity by 50%; assay type: functional; conditions: Enterovirus B; read-out: MIC50

Row | SMILES | MIC50 [1] [µg/mL] | MIC50 [2] [µg/mL] | MIC50 [3] [µg/mL] | MIC50 [4] [µg/mL] | MIC50 [5] [µg/mL] | MTC [6] [µg/mL] | MTC [7] [µg/mL] | MIC50 [8] [µg/mL] | MIC50 [9] [µg/mL] | MIC50 [10] [µg/mL] | MIC50 [11] [µg/mL] | MTC [12] [µg/mL] | MIC50 [13] [µg/mL] | MIC50 [14] [µg/mL] | MIC50 [15] [µg/mL] | MIC50 [16] [µg/mL] | MIC50 [17] [µg/mL]
1 | Nc1ncnc2c1ccn2[C@@H]1O[C@H](CO)[C@H](O)[C@H]1O | > 4 | > 40 | 0.07 (≈ 0.263 µM) | > 40 | > 40 | 10 | 4 | > 4 | > 10 | 0.248 (≈ 0.931 µM) | > 40 | 40 | 0.2 (≈ 0.751 µM) | 6.7 (≈ 25.2 µM) |  |  | 
2 | Nc1ncnc2c1ccn2[C@H]1C[C@H](O)[C@@H](CO)O1 [2'-Deoxytubercidin] | 150 (≈ 599 µM) | 40 (≈ 160 µM) | 40 (≈ 160 µM) | 200 (≈ 799 µM) | > 400 | >400 | >400 | 150 (≈ 599 µM) | 125 (≈ 499 µM) | 23 (≈ 91.9 µM) | > 200 | >400 | 50 (≈ 200 µM) | 127 (≈ 507 µM) | 44 (≈ 176 µM) | 205 (≈ 819 µM) | 
3 | NC(=O)c1cn(C2OC(CO)CC2O)c2ncnc(N)c12 (configuration not stated) | > 40 | 10 (≈ 34.1 µM) | > 10 | > 40 | > 40 | 10 | 40 | > 40 | > 10 | 0.46 (≈ 1.57 µM) | > 40 | 40 | > 10 | 17 (≈ 58 µM) |  |  | > 40
4 | Nc1ncnc2c(C3OC(CO)CC3O)n[nH]c12 (configuration not stated) | > 400 | > 400 |  | > 400 | > 400 | >400 | >400 | > 400 | > 400 | > 1000 | 100 (≈ 398 µM) | >400 | > 400 | > 1000 | > 1000 | > 1000 | > 400
5 | Nc1ncnc2c1ccn2[C@@H]1O[C@H](CO)[C@@H](O)[C@@H]1O | > 400 | 300 (≈ 1130 µM) | 40 (≈ 150 µM) | > 400 | > 400 | >400 | >400 | > 350 | > 400 | 7 (≈ 26.3 µM) | > 400 | >400 | 125 (≈ 469 µM) | 32 (≈ 120 µM) | 151 (≈ 567 µM) | 237 (≈ 890 µM) | > 400
6 | Nc1ncnc2c([C@@H]3O[C@H](CO)[C@@H](O)[C@H]3O)[nH]nc12 [FORMYCIN] | > 1 | 2 (≈ 7.48 µM) | 8 (≈ 29.9 µM) | > 10 | > 10 | 20 | 1 | > 1 | 10 (≈ 37.4 µM) | 3.7 (≈ 13.8 µM) | > 10 | 10 | 10 (≈ 37.4 µM) | 7.5 (≈ 28.1 µM) | 5.5 (≈ 20.6 µM) | 25.7 (≈ 96.2 µM) | 
7 | Nc1ncnc2c([C@H]3C[C@H](O)[C@@H](CO)O3)n[nH]c12 | > 400 | > 400 | > 400 | > 400 | > 400 | >400 | >400 | > 400 | > 400 | 867 (≈ 3450 µM) | > 400 | >400 | > 400 | > 1000 | > 1000 | > 100 | > 400
8 | N#Cc1cn([C@@H]2O[C@H](CO)[C@@H](O)[C@H]2O)c2ncnc(N)c12 [TOYOCAMYCIN] | > 0.4 | > 0.04 | > 0.04 | > 0.04 | > 0.04 | 0.04 | 0.4 | 0.07 (≈ 0.24 µM) | > 0.04 | 0.006 (≈ 0.0206 µM) |  | 0.04 | > 0.04 | 38 (≈ 130 µM) | 0.039 (≈ 0.134 µM) | 0.071 (≈ 0.244 µM) | 
9 | NC(=O)c1cn([C@@H]2O[C@H](CO)[C@@H](O)[C@@H]2O)c2ncnc(N)c12 | > 10 | 1 (≈ 3.23 µM) | 1 (≈ 3.23 µM) | 6 (≈ 19.4 µM) | > 40 | 40 | 10 | 1.5 (≈ 4.85 µM) | 3 (≈ 9.7 µM) | 0.98 (≈ 3.17 µM) | 10 (≈ 32.3 µM) | 40 | 4 (≈ 12.9 µM) | 50 (≈ 162 µM) | 2.2 (≈ 7.11 µM) | 5.85 (≈ 18.9 µM) | 
